# Reference: ChEMBL document CHEMBL5376013, “Design, synthesis and biological evaluation of novel morpholinopyrimidine-5-carbonitrile derivatives as dual PI3K/mTOR inhibitors” (RSC Med Chem, 2024)
# Tests used:
# Assay type in all cases: functional
# Conditions in all cases: read-out: GI
# HL-60 = experiment: Antitumor activity against human HL-60 cells assessed as growth inhibition at 10 uM relative to control
# Outline: (§1)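 After drug addition, plates were incubated 48 h at 37 °C under 5% CO2. Adherent cells were fixed with cold TCA (10% final, 60 min, 4 °C) and suspension cells with 16% final TCA. Staining used 0.4% SRB in 1% acetic acid, solubilized in 10 mM trizma, read at A515. Percent growth was calculated from time-zero, control and treated absorbances.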
# RPMI-8226 = experiment: Antitumor activity against human RPMI-8226 cells assessed as growth inhibition at 10 uM relative to control; outline: as §1
# SR = experiment: Antitumor activity against human SR cells assessed as growth inhibition at 10 uM relative to control
# Outline: (§2)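 Drug exposure 48 h at 37 °C, 5% CO2. Adherent cells fixed with cold TCA (10% final), suspension cells with TCA (16% final). Stained with 0.4% SRB in 1% acetic acid, dissolved in 10 mM Tris, A515. Growth relative to time-zero and untreated control.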
# EKVX = experiment: Antitumor activity against human EKVX cells assessed as growth inhibition at 10 uM relative to control; outline: as §1
# HOP-62 = experiment: Antitumor activity against human HOP-62 cells assessed as growth inhibition at 10 uM relative to control; outline: as §1
# HOP-92 = experiment: Antitumor activity against human HOP-92 cells assessed as growth inhibition at 10 uM relative to control; outline: as §1
# NCI-H226 = experiment: Antitumor activity against human NCI-H226 cells assessed as growth inhibition at 10 uM relative to control; outline: as §1
# NCI-H23 = experiment: Antitumor activity against human NCI-H23 cells assessed as growth inhibition at 10 uM relative to control; outline: as §1
# NCI-H322M = experiment: Antitumor activity against human NCI-H322M cells assessed as growth inhibition at 10 uM relative to control; outline: as §1
# NCI-H460 = experiment: Antitumor activity against human NCI-H460 cells assessed as growth inhibition at 10 uM relative to control; outline: as §1
# NCI-H522 = experiment: Antitumor activity against human NCI-H522 cells assessed as growth inhibition at 10 uM relative to control; outline: as §1
# COLO 205 = experiment: Antitumor activity against human COLO 205 cells assessed as growth inhibition at 10 uM relative to control; outline: as §1
# HCC 2998 = experiment: Antitumor activity against human HCC 2998 cells assessed as growth inhibition at 10 uM relative to control; outline: as §1
# HCT-116 = experiment: Antitumor activity against human HCT-116 cells assessed as growth inhibition at 10 uM relative to control; outline: as §1
# HT-29 = experiment: Antitumor activity against human HT-29 cells assessed as growth inhibition at 10 uM relative to control; outline: as §1
# KM12 = experiment: Antitumor activity against human KM12 cells assessed as growth inhibition at 10 uM relative to control; outline: as §1
# SW-620 = experiment: Antitumor activity against human SW-620 cells assessed as growth inhibition at 10 uM relative to control; outline: as §2
# SF-268 = experiment: Antitumor activity against human SF-268 cells assessed as growth inhibition at 10 uM relative to control; outline: as §1
# SF-295 = experiment: Antitumor activity against human SF-295 cells assessed as growth inhibition at 10 uM relative to control; outline: as §1
# SF-539 = experiment: Antitumor activity against human SF-539 cells assessed as growth inhibition at 10 uM relative to control; outline: as §1
# SNB-19 = experiment: Antitumor activity against human SNB-19 cells assessed as growth inhibition at 10 uM relative to control; outline: as §2
# SNB-75 = experiment: Antitumor activity against human SNB-75 cells assessed as growth inhibition at 10 uM relative to control; outline: as §2
# U-251 = experiment: Antitumor activity against human U-251 cells assessed as growth inhibition at 10 uM relative to control; outline: as §2
# Malme-3M = experiment: Antitumor activity against human Malme-3M cells assessed as growth inhibition at 10 uM relative to control; outline: as §1
# M14 = experiment: Antitumor activity against human M14 cells assessed as growth inhibition at 10 uM relative to control; outline: as §1
# MDA-MB-435 = experiment: Antitumor activity against human MDA-MB-435 cells assessed as growth inhibition at 10 uM relative to control; outline: as §1
# SK-MEL-2 = experiment: Antitumor activity against human SK-MEL-2 cells assessed as growth inhibition at 10 uM relative to control; outline: as §1
# SK-MEL-28 = experiment: Antitumor activity against human SK-MEL-28 cells assessed as growth inhibition at 10 uM relative to control; outline: as §2
# SK-MEL-5 = experiment: Antitumor activity against human SK-MEL-5 cells assessed as growth inhibition at 10 uM relative to control; outline: as §2
# UACC-257 = experiment: Antitumor activity against human UACC-257 cells assessed as growth inhibition at 10 uM relative to control; outline: as §2
# UACC-62 = experiment: Antitumor activity against human UACC-62 cells assessed as growth inhibition at 10 uM relative to control; outline: as §2
# IGROV-1 = experiment: Antitumor activity against human IGROV-1 cells assessed as growth inhibition at 10 uM relative to control; outline: as §1
# OVCAR-4 = experiment: Antitumor activity against human OVCAR-4 cells assessed as growth inhibition at 10 uM relative to control; outline: as §1
# OVCAR-5 = experiment: Antitumor activity against human OVCAR-5 cells assessed as growth inhibition at 10 uM relative to control; outline: as §1
# NCI/ADR-RES = experiment: Antitumor activity against human NCI-ADR-RES cells assessed as growth inhibition at 10 uM relative to control; outline: as §1
# SK-OV-3 = experiment: Antitumor activity against human SK-OV-3 cells assessed as growth inhibition at 10 uM relative to control; outline: as §2
# 786-0 = experiment: Antitumor activity against human 786-0 cells assessed as growth inhibition at 10 uM relative to control; outline: as §1
# A498 = experiment: Antitumor activity against human A498 cells assessed as growth inhibition at 10 uM relative to control; outline: as §1
# CAKI-1 = experiment: Antitumor activity against human CAKI-1 cells assessed as growth inhibition at 10 uM relative to control; outline: as §1
# RXF 393 = experiment: Antitumor activity against human RXF 393 cells assessed as growth inhibition at 10 uM relative to control; outline: as §1
# SN12C = experiment: Antitumor activity against human SN12C cells assessed as growth inhibition at 10 uM relative to control; outline: as §2
# TK-10 = experiment: Antitumor activity against human TK-10 cells assessed as growth inhibition at 10 uM relative to control; outline: as §2
# UO-31 = experiment: Antitumor activity against human UO-31 cells assessed as growth inhibition at 10 uM relative to control; outline: as §2
# MDA-MB-231 = experiment: Antitumor activity against human MDA-MB-231 cells assessed as growth inhibition at 10 uM relative to control; outline: as §1
# Hs-578T = experiment: Antitumor activity against human Hs-578T cells assessed as growth inhibition at 10 uM relative to control; outline: as §1
# T47D = experiment: Antitumor activity against human T47D cells assessed as growth inhibition at 10 uM relative to control; outline: as §2
structure (smiles),measurement,setting,value
N#Cc1c(-c2ccc(Cl)cc2)nc(N/N=C/c2ccc[nH]2)nc1N1CCOCC1,inhibition of growth at 10 µM,HL-60,97.7%
same,inhibition of growth at 10 µM,RPMI-8226,93.6%
same,inhibition of growth at 10 µM,SR,68.8%
same,inhibition of growth at 10 µM,EKVX,34%
same,inhibition of growth at 10 µM,HOP-62,58.4%
same,inhibition of growth at 10 µM,HOP-92,31.1%
same,inhibition of growth at 10 µM,NCI-H226,31.1%
same,inhibition of growth at 10 µM,NCI-H23,< 1%
same,inhibition of growth at 10 µM,NCI-H322M,< 1%
same,inhibition of growth at 10 µM,NCI-H460,63.3%
same,inhibition of growth at 10 µM,NCI-H522,91.7%
same,inhibition of growth at 10 µM,COLO 205,18.4%
same,inhibition of growth at 10 µM,HCC 2998,< 1%
same,inhibition of growth at 10 µM,HCT-116,< 1%
same,inhibition of growth at 10 µM,HT-29,33.8%
same,inhibition of growth at 10 µM,KM12,63.5%
same,inhibition of growth at 10 µM,SW-620,10.8%
same,inhibition of growth at 10 µM,SF-268,53.8%
same,inhibition of growth at 10 µM,SF-295,41.6%
same,inhibition of growth at 10 µM,SF-539,66.6%
same,inhibition of growth at 10 µM,SNB-19,25.8%
same,inhibition of growth at 10 µM,SNB-75,< 1%
same,inhibition of growth at 10 µM,U-251,< 1%
same,inhibition of growth at 10 µM,Malme-3M,< 11.1%
same,inhibition of growth at 10 µM,M14,< 1%
same,inhibition of growth at 10 µM,MDA-MB-435,< 1%
same,inhibition of growth at 10 µM,SK-MEL-2,< 1%
same,inhibition of growth at 10 µM,SK-MEL-28,< 1%
same,inhibition of growth at 10 µM,SK-MEL-5,14.8%
same,inhibition of growth at 10 µM,UACC-257,12.1%
same,inhibition of growth at 10 µM,UACC-62,12%
same,inhibition of growth at 10 µM,IGROV-1,32.6%
same,inhibition of growth at 10 µM,OVCAR-4,25.9%
same,inhibition of growth at 10 µM,OVCAR-5,< 1%
same,inhibition of growth at 10 µM,NCI/ADR-RES,15.5%
same,inhibition of growth at 10 µM,SK-OV-3,15.3%
same,inhibition of growth at 10 µM,786-0,76.1%
same,inhibition of growth at 10 µM,A498,68.3%
same,inhibition of growth at 10 µM,CAKI-1,< 1%
same,inhibition of growth at 10 µM,RXF 393,< 1%
same,inhibition of growth at 10 µM,SN12C,59.9%
same,inhibition of growth at 10 µM,TK-10,36.7%
same,inhibition of growth at 10 µM,UO-31,85.2%
same,inhibition of growth at 10 µM,MDA-MB-231,20.3%
same,inhibition of growth at 10 µM,Hs-578T,< 1%
same,inhibition of growth at 10 µM,T47D,35.1%
